Several values for one entry are separate records, joined by “and”; a condition that tells them apart may be missing. Equal values may be shown once.
How the values were obtained:
PDE9A2 = PDE9A2 (Homo sapiens, UniProt O76083); assay: In vitro bioassay for inhibition of PDE9; type: biochemical; details: for IC50: IC50 against PDE9, mean of three independent determinations
[1] = In vitro cell viability assay; type: cell-based; details: human, SH-SY5Y cells
Method in brief: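 SH-SY5Y cells seeded at 5 × 10^3 per well and allowed 24 h before test compound addition at 10, 20, 40, 60, 80 and 100 μmol/L. After 48 h exposure, MTT was added for 4 h at 37 °C. Formazan was dissolved in DMSO, and absorbance was read at 570 nm.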

PDE9A2, sequence (O76083 1-533 isoform O76083-2): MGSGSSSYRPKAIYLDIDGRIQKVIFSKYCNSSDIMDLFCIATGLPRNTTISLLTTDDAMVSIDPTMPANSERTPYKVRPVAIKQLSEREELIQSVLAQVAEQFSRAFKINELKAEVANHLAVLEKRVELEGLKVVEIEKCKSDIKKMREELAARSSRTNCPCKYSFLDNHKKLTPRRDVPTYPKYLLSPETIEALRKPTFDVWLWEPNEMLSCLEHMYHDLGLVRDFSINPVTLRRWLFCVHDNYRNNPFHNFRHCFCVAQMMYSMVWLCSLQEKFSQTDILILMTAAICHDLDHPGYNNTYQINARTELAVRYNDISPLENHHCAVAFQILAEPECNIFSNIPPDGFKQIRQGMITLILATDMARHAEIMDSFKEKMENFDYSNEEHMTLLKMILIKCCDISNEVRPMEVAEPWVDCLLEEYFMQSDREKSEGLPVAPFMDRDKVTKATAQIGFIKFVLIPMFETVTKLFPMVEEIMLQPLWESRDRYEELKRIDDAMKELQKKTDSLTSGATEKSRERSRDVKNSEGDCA

| SMILES | inhibition against PDE9A (PDE9A2; at the concentration of 5 mmol/L) | IC50 (PDE9A2) | fold more potent than PF-04447943 (PDE9 IC50) (PDE9A2; vs PF-04447943) | fold increase of IC50 potency compared with compound 5b (PDE9A2; vs compound 5b) | viability at 48 h, 40 μmol/L [1] | viability at 48 h, 100 μmol/L [1] |
| --- | --- | --- | --- | --- | --- | --- |
| CN(CCOc1ccc(CC2SC(=O)NC2=O)cc1)c1ccccn1 (centres unmarked) [Rosiglitazone, reference compound] | no inhibition | – | – | – | – | – |
| COc1cc(/C=C2\SC(=O)NC2=O)ccc1OCCNc1nc2c(cnn2C2CCCC2)c(=O)[nH]1 [Compound 11d, (Z)-5-(4-(2-((1-Cyclopentyl-4-oxo-4,5-dihydro-1H-pyrazolo[3,4-d]pyrimidin-6-yl)amino)ethoxy)-3-methoxybenzylidene)thiazolidine-2,4-dione] | – | 76 nM | – | – | – | – |
| O=C1NC(=O)/C(=C/c2ccc(OCCNc3nc4c(cnn4C4CCCC4)c(=O)[nH]3)c(F)c2)S1 [Compound 11a, (Z)-5-(4-(2-((1-Cyclopentyl-4-oxo-4,5-dihydro-1H-pyrazolo[3,4-d]pyrimidin-6-yl)amino)ethoxy)-3-fluorobenzylidene)thiazolidine-2,4-dione] | – | < 5 nM | 8 fold | 20 fold | 55% | 34% |
| COc1cc(/C=C2\SC(=O)NC2=O)cc(F)c1OCCNc1nc2c(cnn2C2CCCC2)c(=O)[nH]1 [Compound 11c, (Z)-5-(4-(2-((1-Cyclopentyl-4-oxo-4,5-dihydro-1H-pyrazolo[3,4-d]pyrimidin-6-yl)amino)ethoxy)-3-fluoro-5-methoxybenzylidene)thiazolidine-2,4-dione] | – | < 5 nM and 3.3 nM | – | – | 84% | 57% |
| C[C@@H](COc1ccc(CC2SC(=O)NC2=O)cc1)Nc1nc2c(cnn2C2CCCC2)c(=O)[nH]1 (stereo partly drawn) [Compound 15, 5-(4-((S)-2-((1-Cyclopentyl-4-oxo-4,5-dihydro-1H-pyrazolo[3,4-d]pyrimidin-6-yl)amino)propoxy)benzyl)thiazolidine-2,4-dione] | – | 98 nM | – | – | – | – |

Continued, in another order:

| inhibition against PDE9A (PDE9A2; at the concentration of 5 mmol/L) | IC50 (PDE9A2) | fold more potent than PF-04447943 (PDE9 IC50) (PDE9A2; vs PF-04447943) | fold increase of IC50 potency compared with compound 5b (PDE9A2; vs compound 5b) | SMILES | viability at 48 h, 40 μmol/L [1] | viability at 48 h, 100 μmol/L [1] |
| --- | --- | --- | --- | --- | --- | --- |
| – | < 5 nM and 3.5 nM | – | – | O=C1NC(=O)C(Cc2ccc(OCCNc3nc4c(cnn4C4CCCC4)c(=O)[nH]3)c(F)c2)S1 (centres unmarked) [Compound 14a, 5-(4-(2-((1-Cyclopentyl-4-oxo-4,5-dihydro-1H-pyrazolo[3,4-d]pyrimidin-6-yl)amino)ethoxy)-3-fluorobenzyl)thiazolidine-2,4-dione] | 82% | 52% |
| – | < 5 nM and 4.2 nM | – | – | COc1cc(CC2SC(=O)NC2=O)cc(F)c1OCCNc1nc2c(cnn2C2CCCC2)c(=O)[nH]1 (centres unmarked) [Compound 14c, 5-(4-(2-((1-Cyclopentyl-4-oxo-4,5-dihydro-1H-pyrazolo[3,4-d]pyrimidin-6-yl)amino)ethoxy)-3-fluoro-5-methoxybenzyl)thiazolidine-2,4-dione] | 93% | 62% |
